Data from ChEMBL document CHEMBL1134126, “Phenylcyanoguanidines as inhibitors of glucose-induced insulin secretion from beta cells” (Bioorg Med Chem Lett, 2001).

Tests used:
Rattus norvegicus [1] = species: Rattus norvegicus; experiment: In vitro ability to relax phenylephrine contracted rat aorta rings; assay type: functional
[2] = In vitro membrane potential on murine beta-TC3 cells; NA= not active; assay type: functional, Mus musculus
Beta-TC6 [3] = experiment: Percent efficacy of compound for the in vitro inhibition of insulin release from murine beta-TC6 cells; assay type: functional, Mus musculus
Summary of the method: (§1)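 βTC6 cells washed twice in NN buffer (pH-buffered Krebs-type saline with HEPES) plus 0.1% BSA, preincubated 60 min, then incubated 3 h with 22 mM glucose, 0.1 mM IBMX and serial compound dilutions. Supernatant insulin measured by competition ELISA against rat insulin standards with peroxidase-labelled insulin and TMB read-out. EC50 (potency) and percentage inhibition (efficacy) derived from curves; at least two experiments.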

Beta-TC6 [4] = experiment: In vitro inhibition of insulin release from murine beta-TC6 cells; assay type: functional, cell-based; settings: Mus musculus; summary of the method: as §1
[5] = In vitro membrane potential on murine beta-TC3 cells; assay type: functional; settings: Mus musculus
Rattus norvegicus [6] = species: Rattus norvegicus; experiment: Concentration required for the inhibition of insulin release from rat islets; assay type: functional
Summary of the method: (§2)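 Rat islets isolated by collagenase digestion and Ficoll gradient (40–13%), cultured overnight in RPMI/10% FCS/11 mM glucose, then 10 islets per well overnight in DMEM/10% FCS/3 mM glucose. Tested as for βTC6: NN buffer with 0.1% BSA, 3 h with 22 mM glucose and compound dilutions, no IBMX; insulin by competition ELISA.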

[7] = In vitro membrane potential on murine betaTC3 cells; NA=not active; assay type: functional, Mus musculus
Rattus norvegicus [8] = species: Rattus norvegicus; experiment: Compound was evaluated for the inhibition of insulin release from rat islets; assay type: functional; summary of the method: as §2

Row | Compound | IC50 (Rattus norvegicus [1]) [µM] | IC50 [2] | Efficacy (Beta-TC6 [3]) [%] | IC50 (Beta-TC6 [4]) [µM] | IC50 [5] [µM] | IC50 (Rattus norvegicus [6]) [µM] | IC50 [7] | IC50 (Rattus norvegicus [8]) [µM]
1 | CCC(C)(C)/N=C(\NC#N)Nc1cccnc1 | 0.25 |  |  |  |  |  |  | 
2 | CCC(C)(C)/N=C(\NC#N)Nc1cc(C(F)(F)F)cc(C(F)(F)F)c1 | 0.9 | Not Active |  |  |  |  |  | 
3 | COc1cc(N/C(=N/CCC(C)C)NC#N)cc(C(F)(F)F)c1 | 79 |  | 79 | 3.9 | 13 | 4.8 |  | 
4 | CCC(C)(C)/N=C(\NC#N)Nc1cc(Cl)cc(Cl)c1 | 0.3 |  | 57 | 2.3 |  |  | Not Active | 
5 | CCC/N=C(\NC#N)Nc1cc(C(F)(F)F)cc(C(F)(F)F)c1 | 12.4 |  | 58 | 5 | 0.9 |  |  | 
6 | CC(/N=C(\NC#N)Nc1cc(Cl)cc(Cl)c1)C(C)(C)C (configuration not stated) | 0.5 |  | 86 | 26.7 | 19 | 2.2 |  | 
7 | CCC/N=C(\NC#N)Nc1cc(Cl)cc(Cl)c1 | 31 |  | 50 | 3.7 | 36 |  |  | 
8 | CC(/N=C(\NC#N)Nc1cc(C(F)(F)F)cc(C(F)(F)F)c1)C(C)(C)C (configuration not stated) | 8.7 | Not Active | 78 | 4.6 |  |  |  | 
9 | CC(C)CC/N=C(\NC#N)Nc1cc(C(F)(F)F)cc(C(F)(F)F)c1 | 5.6 |  | 77 | 2 | 0.5 |  |  | 
10 | CC(C)CC/N=C(\NC#N)Nc1cc(Cl)cc(Cl)c1 | 18.7 |  | 72 | 0.7 | 4 |  |  | 
11 | CC(/N=C(\NC#N)Nc1cccc(C(F)(F)F)c1)C(C)(C)C (configuration not stated) | 88 |  | 29 | > 100 | > 100 |  |  | 
12 | CC1=Nc2ccc(Cl)cc2S(=O)(=O)N1 [DIAZOXIDE] | 11.5 |  | 23 | 22.4 | 77.4 |  |  | 6.1
13 | CC(N/C(=N\C#N)Nc1ccncc1)C(C)(C)C (configuration not stated) [PINACIDIL ANHYDROUS] | 1.5 |  |  |  |  |  |  | 
